Data: ChEMBL document CHEMBL1156886, “Exploring epidermal growth factor receptor (EGFR) inhibitor features: the role of fused dioxygenated rings on the quinazoline scaffold” (J Med Chem, 2010)
The source made the active and inactive calls. The calls are words filed in the database; no cut-off is given here.

Tests used:
Format in all cases: functional, cell-based
A-431 [1] = test: Cytotoxicity against human A431 cells after 72 hrs by MTT assay; conditions: A-431, 72 h
Method in brief: (§1)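 MTT proliferation assay after 72 h continuous compound exposure in A431 (EGFR-overexpressing) and NIH3T3 (not expressing EGFR) cells. Highest concentration tested 10 μM, limited by precipitation in culture medium. IC50 not derived when inhibition stayed below 50% at 10 μM. Values are mean ± SD of at least three independent experiments.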

A-431 [2] = test: Antiproliferative activity against exogenous EGF-induced human A431 cell growth at 0.1 uM pretreated for 24 hrs measured after 72 hrs of drug removel by MTT assay
NIH3T3 = test: Cytotoxicity against mouse NIH/3T3 cells after 72 hrs by MTT assay; conditions: NIH3T3, 72 h; method in brief: as §1
A-431 [3] = test: Antiproliferative activity against human A431 cells assessed as cell growth at 10 uM pretreated for 24 hrs measured after 68 hrs of drug removel by MTT assay

Structure (SMILES): Fc1ccc(Nc2ncnc3cc4c(cc23)OCCO4)cc1Cl
- IC50 (A-431 [1]): > 10 µM

Structure (SMILES): COc1cc2ncnc(Nc3cccc(Br)c3)c2cc1OC
- Activity (A-431 [2]): inactive
- IC50 (NIH3T3): > 10 µM
- Activity (A-431 [3]): Active

Structure (SMILES): Fc1cc(Br)ccc1Nc1ncnc2cc3c(cc12)OCCCO3
- IC50 (A-431 [1]): > 10 µM

Structure (SMILES): Cc1cccc(Nc2ncnc3cc4c(cc23)OCCCO4)c1
- IC50 (A-431 [1]): 6.29 µM
- IC50 (NIH3T3): > 10 µM
- Activity (A-431 [3]): Active

Structure (SMILES): FC(F)(F)c1cccc(Nc2ncnc3cc4c(cc23)OCCO4)c1
- IC50 (A-431 [1]): 0.77 µM
- IC50 (NIH3T3): 7.1 µM
- Activity (A-431 [3]): Active

Structure (SMILES): Cc1cccc(Nc2ncnc3cc4c(cc23)OCO4)c1
- IC50 (A-431 [1]): 6.69 µM
- IC50 (NIH3T3): > 10 µM
- Activity (A-431 [3]): Active

Structure (SMILES): Fc1ccc(Nc2ncnc3cc4c(cc23)OCCCO4)cc1Cl
- IC50 (A-431 [1]): 7.13 µM
- IC50 (NIH3T3): > 10 µM
- Activity (A-431 [3]): Active

Structure (SMILES): FC(F)(F)c1cccc(Nc2ncnc3cc4c(cc23)OCO4)c1
- IC50 (A-431 [1]): 8.46 µM
- IC50 (NIH3T3): > 10 µM
- Activity (A-431 [3]): Active

Structure (SMILES): Brc1cccc(Nc2ncnc3cc4c(cc23)OCO4)c1
- IC50 (A-431 [1]): 7.16 µM
- IC50 (NIH3T3): > 10 µM
- Activity (A-431 [3]): Active

Structure (SMILES): FC(F)(F)c1cccc(Nc2ncnc3cc4c(cc23)OCCCO4)c1
- IC50 (A-431 [1]): 4.73 µM
- IC50 (NIH3T3): > 10 µM
- Activity (A-431 [3]): Active

Structure (SMILES): Fc1cc(Br)ccc1Nc1ncnc2cc3c(cc12)OCCO3
- IC50 (A-431 [1]): 6.28 µM
- IC50 (NIH3T3): 5.4 µM
- Activity (A-431 [3]): Active

Structure (SMILES): Brc1cccc(Nc2ncnc3cc4c(cc23)OCCO4)c1
- IC50 (A-431 [1]): 0.75 µM
- IC50 (NIH3T3): > 10 µM
- Activity (A-431 [3]): Active

Structure (SMILES): Fc1ccc(Nc2ncnc3cc4c(cc23)OCO4)cc1Cl
- IC50 (A-431 [1]): > 10 µM

Structure (SMILES): Fc1cc(Br)ccc1Nc1ncnc2cc3c(cc12)OCO3
- IC50 (A-431 [1]): > 10 µM

Structure (SMILES): Cc1cccc(Nc2ncnc3cc4c(cc23)OCCO4)c1
- IC50 (A-431 [1]): 0.67 µM
- IC50 (NIH3T3): 5.8 µM
- Activity (A-431 [3]): Active

Structure (SMILES): Brc1cccc(Nc2ncnc3cc4c(cc23)OCCCO4)c1
- IC50 (A-431 [1]): 8.17 µM
- IC50 (NIH3T3): > 10 µM
- Activity (A-431 [3]): Active
